According to PMC10404122 (Drug Design, Development and Therapy, 2023):

How the values were obtained:
[1] = Population pharmacokinetic model; type: in vivo, human; settings: ICU patients, iv, 304 samples from 108 patients, two-compartment model
Method in brief: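 NONMEM fit with FOCE with interaction. One- vs two-compartment chosen by goodness-of-fit plots. Covariates tested: sex, age, weight, ALB, Scr, Cockcroft-Gault Ccr, CKD-EPI eGFR, CRRT, APACHE II. Forward inclusion at P < 0.05 (ΔOFV −3.84), backward elimination at P < 0.001 (ΔOFV −10.828). Robustness checked with 1000 bootstrap resamples (median, 2.5–97.5 percentiles). VPC, NPDE and external-set MPE/RMSE also run.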

[2] = cited from earlier work
[3] = cited from earlier work; remark: listed apart in the source
[4] = Stability of plasma samples; type: in vitro ADME; settings: human plasma (EDTA), −20 °C, HPLC-MS/MS of A2-2
[5] = plasma concentration; cited from earlier work

teicoplanin
Q, inter-compartmental clearance, final model estimate [1]: 3.08 L/h
Vc, volume of the central compartment, final model estimate [1]: 14.4 L
Vp, volume of the peripheral compartment, final model estimate [1]: 51.6 L
patients in whom the standard dosing regimen was insufficient to achieve 10 mg/L ([2]; 400 mg q12h×3, 400 mg qd, within the initial three days): more than 50%
elimination half-life [2]: 169 h
plasma protein binding rate [3]: over 90%
time for which plasma samples were found to be stable [4]: at least 41 days
concentration inducing adverse effects: thrombocytopenia [5]: ≥ 40000 ng/mL
